Measurements gathered from unrelated publications.
Protocols differ between the studies behind these lines.
Mode: agonist
Peroxisome proliferator-activated receptor alpha: Peroxisome proliferator-activated receptor alpha (Rattus norvegicus, UniProt P37230)
Neuromedin-U receptor 2: Neuromedin-U receptor 2 (Mus musculus, UniProt Q8BZ39)
MC3R: Melanocortin receptor 3 (MC3R, Homo sapiens, UniProt P41968)
DRD2: D(2) dopamine receptor (DRD2, Homo sapiens, UniProt P14416)
GPR84: G-protein coupled receptor 84 (GPR84, Homo sapiens, UniProt Q9NQS5)
AVPR2: Vasopressin V2 receptor (AVPR2, Homo sapiens, UniProt P30518)

Cc1ccc(C)c(OCCCC(C)(C)C(=O)O)c1
EC50 (Peroxisome proliferator-activated receptor alpha; reporter gene; luciferase): 122000 nM

CC(C)C[C@H](NC(=O)[C@H](Cc1ccccc1)NC(=O)[C@@H](N)Cc1ccc(O)cc1)C(=O)N[C@@H](Cc1ccccc1)C(=O)N[C@@H](CCCNC(=N)N)C(=O)N1CCC[C@H]1C(=O)N[C@@H](CCCNC(=N)N)C(=O)N[C@@H](CC(N)=O)C(N)=O
EC50 (Neuromedin-U receptor 2; β-arrestin recruitment): 8.32 nM

CCCC[C@H](NC(=O)[C@H](CO)NC(=O)[C@H](Cc1ccc(O)cc1)NC(=O)[C@H](CO)NC(C)=O)C(=O)N[C@@H](CCC(=O)O)C(=O)N[C@@H](Cc1c[nH]cn1)C(=O)N[C@@H](C)C(=O)N[C@@H](CCCNC(=N)N)C(=O)N[C@@H](Cc1c[nH]c2ccccc12)C(=O)NCC(=O)N[C@@H](CCCCN)C(=O)N1CCC[C@H]1C(=O)N[C@H](C(=O)NCC(=O)N[C@@H](CCCCN)C(=O)N[C@@H](CCCCN)C(=O)N[C@@H](CCCNC(=N)N)C(N)=O)C(C)C
EC50 (MC3R; cAMP): 165 nM

FC(F)(F)c1nc2cc(OCCCCN3CCN(c4cccc(Cl)c4Cl)CC3)ccc2s1
EC50 (DRD2; β-arrestin recruitment): 160 nM

CC(C)=CCNc1ncnc2c1ncn2[C@@H]1O[C@H](CO)[C@@H](O)[C@H]1O
EC50 (Adenosine receptor A3 (ADORA3, Homo sapiens, UniProt P0DMS8); cAMP): 2000 nM

O=c1cc(NCCc2cccc(F)c2)[nH]c(=O)[nH]1
EC50 (GPR84; cAMP): 389 nM

NCCCC[C@H](NC(=O)[C@@H]1CCCN1C(=O)[C@@H]1CSSC[C@H](N)C(=O)N[C@@H](Cc2ccc(O)cc2)C(=O)N[C@@H](Cc2ccccc2)C(=O)N[C@@H](CCC(N)=O)C(=O)N[C@@H](CC(N)=O)C(=O)N1)C(=O)NCC(N)=O
EC50 (AVPR2; cAMP; TR-FRET): 0.024 nM

CC(C)C[C@H](NC(=O)[C@H](Cc1ccccc1)NC(=O)[C@H](Cc1ccc(O)cc1)NC(=O)CNC(=O)[C@H](CCCNC(=N)N)NC(=O)[C@H](CO)NC(=O)[C@H](CCC(N)=O)NC(=O)[C@H](CO)NC(=O)[C@H](C)NC(=O)[C@H](Cc1ccccc1)NC(=O)[C@@H]1CCCN1C(=O)[C@H](CO)NC(=O)[C@H](CCC(N)=O)NC(=O)[C@H](Cc1ccccc1)NC(=O)[C@H](CCC(=O)O)NC(=O)[C@H](CCC(=O)O)NC(=O)[C@H](CC(=O)O)NC(=O)[C@@H](NC(=O)[C@H](CCCNC(=N)N)NC(=O)[C@@H](N)Cc1ccccc1)C(C)C)C(=O)N[C@@H](Cc1ccccc1)C(=O)N[C@@H](CCCNC(=N)N)C(=O)N1CCC[C@H]1C(=O)N[C@@H](CCCNC(=N)N)C(=O)N[C@@H](CC(N)=O)C(N)=O
EC50 (Neuromedin-U receptor 2; β-arrestin recruitment): 0.331 nM

NCCCC[C@H](NC(=O)[C@@H]1CCCN1C(=O)[C@@H]1CSSC[C@H](NC(=O)CNC(=O)CNC(=O)CN)C(=O)N[C@@H](Cc2ccc(O)cc2)C(=O)N[C@@H](Cc2ccccc2)C(=O)N[C@@H](CCC(N)=O)C(=O)N[C@@H](CC(N)=O)C(=O)N1)C(=O)NCC(N)=O
EC50 (AVPR2; cAMP; TR-FRET): 28 nM

CCCCCCCCCCNc1cc(O)nc(O)n1
EC50 (GPR84; cAMP): 20.9 nM

C[C@H](NC(=O)Cc1ccccc1)C(=O)N[C@H](Cc1c[nH]c2ccccc12)C(=O)NCCc1ccccc1
EC50 (Bombesin receptor subtype-3 (Brs3, Rattus norvegicus, UniProt Q8K418); calcium signal; fluorescence): 110 nM

O=Nc1c(NCCCc2ccccc2)[nH]c(=O)[nH]c1=O
EC50 (GPR84; cAMP): 1500 nM

CC(=O)N[C@H]1CSSC[C@@H](C(=O)N[C@@H](Cc2c[nH]c3ccccc23)C(N)=O)NC(=O)[C@@H](Cc2ccccc2)NC(=O)[C@H](CCCNC(=N)N)NC1=O
EC50 (MC3R; cAMP): 2400 nM

CCCCCCCCCNc1cc(=O)[nH]c(=O)[nH]1
EC50 (GPR84; cAMP): 30.2 nM

CNc1nc2cc(OCCCCN3CCN(c4cccc5ccc(C)nc45)CC3)ccc2s1
EC50 (DRD2; cAMP; luciferase): 28 nM

O=c1[nH]c(NCCc2ccc(Br)cc2)c(Br)c(=O)[nH]1
EC50 (GPR84; cAMP): 372 nM

CC(C)(Oc1ccc(C(=O)c2ccc(Cl)cc2)cc1)C(=O)O
EC50 (Peroxisome proliferator-activated receptor alpha; reporter gene; luciferase): 194000 nM
